Data from paper PMC7717452 (Journal of Enzyme Inhibition and Medicinal Chemistry, 2020).
Where “and” joins values, the source holds several entries; their conditions need not be identical. Equal entries are not always repeated. Where two headings read alike, the source gives them in different places.

Assays:
[1] = biological target: T1, LiTryS (Leishmania infantum trypanothione synthetase) (Leishmania infantum, UniProt A4I2Z3); assay: TryS activity end-point assay; assay type: biochemical; settings: for IC50: ± 2σ, ∼30 assumed for 50 ± 5% inhibition at 30 µM
T1 sequence (A4I2Z3 1-652): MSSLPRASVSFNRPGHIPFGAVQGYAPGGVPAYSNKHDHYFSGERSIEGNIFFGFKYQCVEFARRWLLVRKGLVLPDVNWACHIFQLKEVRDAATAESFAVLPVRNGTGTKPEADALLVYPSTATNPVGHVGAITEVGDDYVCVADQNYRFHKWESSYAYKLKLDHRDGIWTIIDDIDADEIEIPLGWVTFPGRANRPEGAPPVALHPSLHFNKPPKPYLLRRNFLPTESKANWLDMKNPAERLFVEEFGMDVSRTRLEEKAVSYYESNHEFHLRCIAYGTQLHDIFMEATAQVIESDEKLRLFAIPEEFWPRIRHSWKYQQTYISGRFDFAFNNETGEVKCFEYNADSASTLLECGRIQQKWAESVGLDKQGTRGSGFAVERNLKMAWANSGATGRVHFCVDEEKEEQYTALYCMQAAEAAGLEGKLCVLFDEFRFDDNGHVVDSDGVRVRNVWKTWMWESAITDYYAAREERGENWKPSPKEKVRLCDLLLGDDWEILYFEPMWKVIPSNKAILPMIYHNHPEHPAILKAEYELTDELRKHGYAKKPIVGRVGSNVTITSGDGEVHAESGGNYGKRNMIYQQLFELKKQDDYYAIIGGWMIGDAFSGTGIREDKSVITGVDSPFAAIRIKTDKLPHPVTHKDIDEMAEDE
In short: (§1)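 Recombinant TryS end-point assay in 100 mM HEPES pH 7.4 with 5 mM DTT, 10 mM MgSO4 and 0.5 mM EDTA. ATP was 150 µM and spermidine 2 mM. GSH was 0.25 mM for LiTryS, 0.05 mM for TbTryS and 0.57 mM for TcTryS. Enzyme started the reaction and BIOMOL Green stopped it after 15 min. A650 was read after 20 min at room temperature. Values were corrected with no-enzyme blanks and for compound interference with phosphate. At least quadruplicates; IC50 is given ± 2σn-1.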

[2] = test system: L. braziliensis amastigotes; assay: Macrophage infection assay, L. braziliensis amastigotes; assay type: cell-based, Leishmania braziliensis; settings: for activity at 10 µM: Leishmania braziliensis, Macrophage, read-out: % infection by L. braziliensis at 10 µM
In short: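 J774 macrophages were plated on coverslips at 1 × 10^5 cells/mL in DMEM with 1% FBS. They were infected with stationary-phase L. braziliensis promastigotes (MHOM/BR/01/BA788; 1:20) for 2 h at room temperature, then 22 h at 35 °C. After washing, cells got test compound (5 or 10 µM, or 10–0.01 µM) in 1% DMSO for 24 h at 37 °C and 5% CO2. Cells were EtOH-fixed and DAPI-stained, and 100–200 macrophages were imaged. % infected cells is relative to DMSO.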

[3] = test system: Mouse macrophages from the cell line J774; assay: Cytotoxicity assay; assay type: cell-based; settings: read-out: CC50, macrophages; 24 h, non-infected J774
In short: (§2)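 J774 mouse macrophages were grown in DMEM with 10% FBS and penicillin/streptomycin at 37 °C in humidified 5% CO2. Cells were seeded at 6 × 10^4 cells/mL and exposed the next day for 24 h to test compound at 100 to 0.001 µM (200 µM for one compound). The WST-1 signal was read at A450. % cytotoxicity was calculated against DMSO-treated and untreated cells, and CC50 is given ± σn–1.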

TbTryS = biological target: T2, TbTryS (Trypanosoma brucei brucei, UniProt Q8IEX1); assay: TryS activity end-point assay; assay type: biochemical; settings: IC50 value, TbTryS, ± 2σ; ~30 assumed for 50 ± 5% inhibition at 30 µM
T2 sequence (Q8IEX1 1-627): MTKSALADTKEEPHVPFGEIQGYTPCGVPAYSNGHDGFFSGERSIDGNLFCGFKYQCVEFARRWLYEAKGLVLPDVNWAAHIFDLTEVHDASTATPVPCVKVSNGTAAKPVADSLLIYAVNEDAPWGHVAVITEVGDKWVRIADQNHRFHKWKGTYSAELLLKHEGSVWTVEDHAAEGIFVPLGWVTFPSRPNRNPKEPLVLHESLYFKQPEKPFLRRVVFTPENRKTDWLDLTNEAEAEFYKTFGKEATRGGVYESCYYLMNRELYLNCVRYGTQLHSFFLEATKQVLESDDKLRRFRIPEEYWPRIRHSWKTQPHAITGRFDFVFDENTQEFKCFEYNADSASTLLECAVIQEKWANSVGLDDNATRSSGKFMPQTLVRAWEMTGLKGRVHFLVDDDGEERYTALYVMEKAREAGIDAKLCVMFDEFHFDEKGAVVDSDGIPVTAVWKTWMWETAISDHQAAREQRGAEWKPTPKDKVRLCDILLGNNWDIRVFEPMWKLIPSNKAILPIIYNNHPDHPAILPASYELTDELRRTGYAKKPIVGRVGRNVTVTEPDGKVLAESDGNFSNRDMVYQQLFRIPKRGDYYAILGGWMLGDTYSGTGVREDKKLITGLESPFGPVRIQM
In short: as §1

Cytotoxicity assay = assay type: cell-based, mouse; settings: mouse, J774 macrophages (ATCC TIB67), non-infected
In short: as §2

TcTryS = biological target: T3, TcTryS (Trypanosoma cruzi, UniProt Q9GT49); assay: TryS activity end-point assay; assay type: biochemical; settings: IC50 value, TcTryS, ± 2σ; ~30 assumed for 50 ± 5% inhibition at 30 µM
T3 sequence (Q9GT49 1-647): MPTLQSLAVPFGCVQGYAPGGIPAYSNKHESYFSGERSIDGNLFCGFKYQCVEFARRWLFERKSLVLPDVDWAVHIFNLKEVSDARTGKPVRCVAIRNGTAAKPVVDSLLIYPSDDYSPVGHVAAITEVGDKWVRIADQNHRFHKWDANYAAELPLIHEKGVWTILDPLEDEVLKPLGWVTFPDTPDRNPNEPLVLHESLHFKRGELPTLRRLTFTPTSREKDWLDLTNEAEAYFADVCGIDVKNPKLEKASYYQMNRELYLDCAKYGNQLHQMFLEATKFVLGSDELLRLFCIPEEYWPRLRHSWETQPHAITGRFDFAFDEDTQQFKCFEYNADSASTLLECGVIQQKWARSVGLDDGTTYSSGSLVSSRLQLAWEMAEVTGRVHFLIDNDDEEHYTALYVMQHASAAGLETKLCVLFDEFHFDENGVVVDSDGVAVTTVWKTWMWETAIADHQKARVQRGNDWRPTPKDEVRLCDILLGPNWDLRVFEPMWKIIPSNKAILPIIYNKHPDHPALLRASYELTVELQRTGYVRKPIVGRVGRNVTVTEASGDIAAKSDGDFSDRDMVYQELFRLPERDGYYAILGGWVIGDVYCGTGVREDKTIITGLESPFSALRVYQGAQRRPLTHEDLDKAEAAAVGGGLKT
In short: as §1

In the case of CC(C)(C)OC(=O)NCCNC(=O)CN1C(=O)Cc2c([nH]c3ccc(Br)cc23)-c2ccc(Cl)cc21 [Compound 29], the “% TryS inhibition at 30 µM, LiTryS” value ([1]; 30 µM, NA = not active (enzyme activity > 95%)) is reported as 36.7 ± 5.9%.
Work on O=C(CN1C(=O)Cc2c([nH]c3ccc(Br)cc23)-c2ccc(Cl)cc21)N1CCN(c2ncccn2)CC1 [Compound 23] yielded an IC50 ([1]; IC50 value, LiTryS) of 12.5 ± 0.2 µM.
Work on O=C(CN1C(=O)Cc2c([nH]c3ccc(Br)cc23)-c2ccc(Cl)cc21)NCCN1CCOCC1 [Compound 30] yielded an IC50 ([1]; IC50 value, LiTryS) of 3.3 ± 0.1 µM.
For CCN(CC)CCNC(=O)CN1C(=O)Cc2c([nH]c3ccc(Br)cc23)-c2ccc(Cl)cc21 [Compound 28], the “% infection by L. braziliensis at 5 µM” value ([2]; 5 µM, 24 h, relative to infected non-treated macrophages) was 38 ± 1 at 5 µM %, the “SI, L. braziliensis amastigotes” value ([2]; selectivity index, macrophage CC50 and amastigote EC50) was 2 and the CC50 [3] was 6 ± 1 µM. For the same molecule, the IC50 ([1]; IC50 value, LiTryS) was 0.5 ± 0.1 µM.
CCN(CC)C(=O)CN1C(=O)Cc2c([nH]c3ccc(Br)cc23)-c2ccc(Cl)cc21 [Compound 12] gave an IC50 (TbTryS) of ~30 µM, an activity at 10 µM ([2]; 24 h) of 82 ± 14% and a cytotoxicity at 24 h, 100 µM (Cytotoxicity assay) of 24 ± 8%. It also gave an IC50 ([1]; IC50 value, LiTryS) of 0.5 ± 0.1 µM.
With O=C(CN1C(=O)Cc2c([nH]c3ccc(Br)cc23)-c2ccc(Cl)cc21)Nc1nncs1 [Compound 16] the IC50 ([1]; IC50 value, LiTryS) was ~30 µM and the IC50 (TcTryS) was 30 µM.
O=C1Cc2c([nH]c3ccc(Br)cc23)-c2ccc(Cl)cc2N1CCO [Compound 2] showed an IC50 ([1]; read-out: IC50 value, LiTryS) of ~30 µM.
NCCNC(=O)CN1C(=O)Cc2c([nH]c3ccc(Br)cc23)-c2ccc(Cl)cc21 [Compound 27] showed an activity at 10 µM ([2]; 24 h) of 68 ± 1% and a cytotoxicity at 24 h, 100 µM (Cytotoxicity assay) of 36 ± 1%.
With O=C(CN1C(=O)Cc2c([nH]c3ccc(Br)cc23)-c2ccc(Cl)cc21)NCCN1CCNCC1 [Compound 32] the activity at 10 µM ([2]; 24 h) was 139 ± 2%, the cytotoxicity at 24 h, 100 µM (Cytotoxicity assay) was 24 ± 3% and the IC50 ([1]; IC50 value, LiTryS) was 0.6 ± 0.1 µM.
O=C(CN1C(=O)Cc2c([nH]c3ccc(Br)cc23)-c2ccc(Cl)cc21)Nc1ncco1 [Compound 18] gave an IC50 ([1]; read-out: IC50 value, LiTryS) of 20.1 ± 1.5 µM.
Molecule CN1CCN(CCNC(=O)CN2C(=O)Cc3c([nH]c4ccc(Br)cc34)-c3ccc(Cl)cc32)CC1 [Compound 33] has an IC50 ([1]; IC50 value, LiTryS) of 1.1 ± 0.3 µM.
CCNC(=O)CN1C(=O)Cc2c([nH]c3ccc(Br)cc23)-c2ccc(Cl)cc21 [Compound 11] showed an IC50 ([1]; IC50 value, LiTryS) of 1.5 ± 0.2 µM.
CNC(=O)CN1C(=O)Cc2c([nH]c3ccc(Br)cc23)-c2ccc(Cl)cc21 [Compound 9] showed an activity at 10 µM ([2]; 24 h) of 107 ± 2%, a cytotoxicity at 24 h, 100 µM (Cytotoxicity assay) of 93 ± 4% and an IC50 ([1]; IC50 value, LiTryS) of 0.8 ± 0.1 µM.
O=C(CN1C(=O)Cc2c([nH]c3ccc(Br)cc23)-c2ccc(Cl)cc21)NC(CO)(CO)CO [Compound 14] gave an IC50 ([1]; IC50 value, LiTryS) of 5.2 ± 0.4 µM.
In the case of CC(C)(C)OC(=O)N1CCN(C(=O)CN2C(=O)Cc3c([nH]c4ccc(Br)cc34)-c3ccc(Cl)cc32)CC1 [Compound 22], the IC50 ([1]; IC50 value, LiTryS) is reported as 30 µM and ~30 µM.
